Measurements from ChEMBL document CHEMBL4038284, “Synthesis of novel quinoline-based 4,5-dihydro-1H-pyrazoles as potential anticancer, antifungal, antibacterial and antiprotozoal agents” (Eur J Med Chem, 2017).
Activity calls are given as the source filed them. The calls are words filed in the database; no cut-off is given here.

How the values were obtained:
SNB-19 = assay: Growth inhibition of human SNB19 cells at 10 uM incubated for 48 hrs by sulforhodamine B assay; assay type: functional, cell-based
Method in brief: (§1)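 NCI-60 single-dose screen at 10 µM for 48 h. Cells were grown in RPMI-1640 with 5% FBS and 2 mM L-glutamine and preincubated 24 h before compound. Time-zero plates were TCA-fixed at compound addition. After exposure, cells were TCA-fixed, stained with SRB and read at 515 nm. Percentage growth was calculated against time-zero and untreated-control absorbances.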

TK-10 = assay: Growth inhibition of human TK10 cells at 10 uM incubated for 48 hrs by sulforhodamine B assay; assay type: functional, cell-based; method in brief: as §1
Hs-578T = assay: Growth inhibition of human Hs578T cells at 10 uM incubated for 48 hrs by sulforhodamine B assay; assay type: functional, cell-based
Method in brief: (§2)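 NCI 60-line panel, single 10 μM dose. Cells were grown in RPMI-1640 with 5% FBS and 2 mM L-glutamine and pre-incubated 24 h before compound addition (DMSO stock). Exposure was 48 h at 37 °C, 5% CO2. Cells were fixed with cold TCA (10% final), stained with 0.4% SRB, bound dye dissolved in 10 mM Tris base, A515 read. Growth was taken relative to time-zero and untreated control plates.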

K562 = assay: Growth inhibition of human K562 cells at 10 uM incubated for 48 hrs by sulforhodamine B assay; assay type: functional, cell-based; method in brief: as §2
SF-295 = assay: Growth inhibition of human SF295 cells at 10 uM incubated for 48 hrs by sulforhodamine B assay; assay type: functional, cell-based; method in brief: as §2
KM12 = assay: Growth inhibition of human KM12 cells at 10 uM incubated for 48 hrs by sulforhodamine B assay; assay type: functional, cell-based; method in brief: as §2
HL-60(TB) = assay: Growth inhibition of human HL-60(TB) cells at 10 uM incubated for 48 hrs by sulforhodamine B assay; assay type: functional, cell-based
Method in brief: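 NCI 60-line single-dose screen at 10 μM, 48 h. Cells in RPMI-1640 with 5% FBS and 2 mM L-glutamine at 37 °C, 5% CO2. Growth measured by TCA fixation and SRB staining (515 nm), relative to time-zero and untreated control wells.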

Klebsiella pneumoniae = assay: Antibacterial activity against carbapenemase positive Klebsiella pneumoniae BAA 1705 after 24 hrs by resazurin dye based microdilution assay; assay type: functional; details: BAA 1705, 24 h
Method in brief: (§3)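 MIC taken as the lowest concentration giving visible inhibition and/or by resazurin (1 mg/mL). Gentamicin was the control. Run in duplicate, repeated at least three times.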

SR = assay: Growth inhibition of human SR cells at 10 uM incubated for 48 hrs by sulforhodamine B assay; assay type: functional, cell-based; method in brief: as §1
MDA-MB-231 = assay: Growth inhibition of human MDA-MB-231 cells at 10 uM incubated for 48 hrs by sulforhodamine B assay; assay type: functional, cell-based; method in brief: as §2
RXF 393 = assay: Growth inhibition of human RXF393 cells at 10 uM incubated for 48 hrs by sulforhodamine B assay; assay type: functional, cell-based; method in brief: as §2
Candida albicans [1] = assay: Growth inhibition of Candida albicans ATCC 10231 at 15.62 ug/ml incubated for 48 hrs under dark condition by broth microdilution method relative to control; assay type: functional; details: ATCC 10231, 48 h, read-out: GI
Method in brief: (§4)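 CLSI M27-A3 broth microdilution in RPMI-1640, DMSO ≤1%. Inoculum 1-5 × 10^3 CFU/mL. Incubated 48 h at 30 °C, dark. % inhibition = 100 − (OD405 test − sterility control)/(OD405 growth control − sterility control), with growth and sterility control wells. Triplicate.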

Candida albicans [2] = assay: Growth inhibition of Candida albicans ATCC 10231 at 7.8 ug/ml incubated for 48 hrs under dark condition by broth microdilution method relative to control; assay type: functional; details: ATCC 10231, 48 h, read-out: GI; method in brief: as §4
Candida albicans [3] = assay: Antifungal activity against Candida albicans ATCC 10231 incubated for 48 hrs under dark condition by broth microdilution method; assay type: functional; details: ATCC 10231, 48 h
Method in brief: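 CLSI M27-A3 broth microdilution in RPMI-1640, DMSO ≤1%, compounds at 250-0.98 µg/mL final. Inoculum 1-5 × 10^3 CFU/mL. Incubated 48 h at 30 °C in a moist dark chamber, read at OD405. MIC80 and MIC50 taken from % inhibition dose-response curves (mean ± SEM, triplicate). Amphotericin B was the positive control.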

Staphylococcus aureus = assay: Antibacterial activity against vancomycin-intermediate Staphylococcus aureus after 24 hrs by resazurin dye based microdilution assay; assay type: functional; method in brief: as §3
Cryptococcus neoformans [4] = assay: Growth inhibition of Cryptococcus neoformans ATCC 32264 at 62.5 ug/ml incubated for 48 hrs under dark condition by broth microdilution method relative to control; assay type: functional; details: ATCC 32264, 48 h, read-out: GI; method in brief: as §4
A549 = assay: Growth inhibition of human A549/ATCC cells at 10 uM incubated for 48 hrs by sulforhodamine B assay; assay type: functional, cell-based
Method in brief: (§5)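 NCI 60-cell-line screen at a single 10 µM dose. Cells in RPMI-1640 with 5% FBS and 2 mM L-glutamine, pre-incubated 24 h, then treated for 48 h at 37 °C. TCA fixation, sulforhodamine B staining, absorbance at 515 nm. Percentage growth calculated against time-zero and untreated controls.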

HCT-116 = assay: Growth inhibition of human HCT116 cells at 10 uM incubated for 48 hrs by sulforhodamine B assay; assay type: functional, cell-based; method in brief: as §5
Malme-3M = assay: Growth inhibition of human MALME-3M cells at 10 uM incubated for 48 hrs by sulforhodamine B assay; assay type: functional, cell-based; method in brief: as §2
Cryptococcus neoformans [5] = assay: Growth inhibition of Cryptococcus neoformans ATCC 32264 at 3.4 ug/ml incubated for 48 hrs under dark condition by broth microdilution method relative to control; assay type: functional; details: ATCC 32264, 48 h, read-out: GI
MCF7 = assay: Growth inhibition of human MCF7 cells at 10 uM incubated for 48 hrs by sulforhodamine B assay; assay type: functional, cell-based; method in brief: as §2
NCI-H460 = assay: Growth inhibition of human NCI-H460 cells at 10 uM incubated for 48 hrs by sulforhodamine B assay; assay type: functional, cell-based; method in brief: as §2
Candida albicans [6] = assay: Growth inhibition of Candida albicans ATCC 10231 at 3.4 ug/ml incubated for 48 hrs under dark condition by broth microdilution method relative to control; assay type: functional; details: ATCC 10231, 48 h, read-out: GI
NCI/ADR-RES = assay: Growth inhibition of human NCI/ADR-RES cells at 10 uM incubated for 48 hrs by sulforhodamine B assay; assay type: functional, cell-based; method in brief: as §2
RPMI-8226 = assay: Growth inhibition of human RPMI8226 cells at 10 uM incubated for 48 hrs by sulforhodamine B assay; assay type: functional, cell-based; method in brief: as §2
SK-MEL-2 = assay: Growth inhibition of human SK-MEL-2 cells at 10 uM incubated for 48 hrs by sulforhodamine B assay; assay type: functional, cell-based; method in brief: as §1
IGROV-1 = assay: Growth inhibition of human IGROV1 cells at 10 uM incubated for 48 hrs by sulforhodamine B assay; assay type: functional, cell-based; method in brief: as §2
T47D = assay: Growth inhibition of human T47D cells at 10 uM incubated for 48 hrs by sulforhodamine B assay; assay type: functional, cell-based; method in brief: as §1
NCI-H23 = assay: Growth inhibition of human NCI-H23 cells at 10 uM incubated for 48 hrs by sulforhodamine B assay; assay type: functional, cell-based; method in brief: as §2

Row | Compound | growth inhibition (GI) (SNB-19) | growth inhibition (GI) (TK-10) | growth inhibition (GI) (Hs-578T) | growth inhibition (GI) (K562) | growth inhibition (GI) (SF-295) | growth inhibition (GI) (KM12) | growth inhibition (GI) (HL-60(TB)) | MIC (Klebsiella pneumoniae) | growth inhibition (GI) (SR) | growth inhibition (GI) (MDA-MB-231) | growth inhibition (GI) (RXF 393) | inhibition of growth at 15.62 µg/mL (Candida albicans [1]) | inhibition of growth at 7.8 µg/mL (Candida albicans [2]) | MIC50 (Candida albicans [3]) | MIC80 (Candida albicans [3]) | MIC (Staphylococcus aureus) | inhibition of growth at 62.5 µg/mL (Cryptococcus neoformans [4]) | growth inhibition (GI) (A549) | growth inhibition (GI) (HCT-116) | growth inhibition (GI) (Malme-3M) | other results
1 | COc1ccc(C2=NN(c3ccc(Cl)cc3)C(c3cccc(Nc4ccnc5cc(Cl)ccc45)c3)C2)cc1 (stereo not given) | inactive | inactive | inactive | inactive | inactive | inactive | inactive | > 1000 µg/mL | inactive | inactive | inactive | 0% | 0% | ≥ 250 µg/mL | ≥ 250 µg/mL | > 1000 µg/mL | 14.1% | inactive | inactive | inactive | inhibition of growth at 3.4 µg/mL (Cryptococcus neoformans [5]): 7.99%; growth inhibition (GI) (MCF7): inactive; growth inhibition (GI) (NCI-H460): inactive; inhibition of growth at 3.4 µg/mL (Candida albicans [6]): 0%; growth inhibition (GI) (NCI/ADR-RES): inactive; growth inhibition (GI) (RPMI-8226): inactive; growth inhibition (GI) (SK-MEL-2): inactive; growth inhibition (GI) (IGROV-1): inactive; growth inhibition (GI) (T47D): inactive; growth inhibition (GI) (NCI-H23): inactive
2 | Clc1ccc(C2=NN(c3ccc(Cl)cc3)C(c3cccc(Nc4ccnc5cc(Cl)ccc45)c3)C2)cc1 (stereo not given) | inactive | inactive | inactive | inactive | inactive | inactive | inactive | > 1000 µg/mL | inactive | inactive | inactive | 6.09% | 2.96% | ≥ 250 µg/mL | ≥ 250 µg/mL | > 1000 µg/mL | 25.8% | inactive | inactive | inactive | inhibition of growth at 3.4 µg/mL (Cryptococcus neoformans [5]): 17.4%; growth inhibition (GI) (MCF7): inactive; growth inhibition (GI) (NCI-H460): inactive; inhibition of growth at 3.4 µg/mL (Candida albicans [6]): 0%; growth inhibition (GI) (NCI/ADR-RES): inactive; growth inhibition (GI) (RPMI-8226): inactive; growth inhibition (GI) (SK-MEL-2): inactive; growth inhibition (GI) (IGROV-1): inactive; growth inhibition (GI) (T47D): inactive; growth inhibition (GI) (NCI-H23): inactive
3 | Clc1ccc(C2=NN(c3ccccc3)C(c3cccc(Nc4ccnc5cc(Cl)ccc45)c3)C2)cc1 (stereo not given) | inactive | inactive | inactive | inactive | inactive | inactive | inactive | > 1000 µg/mL | inactive | inactive | inactive | 4.29% | 3.8% | ≥ 250 µg/mL | ≥ 250 µg/mL | > 1000 µg/mL | 0% | inactive | inactive | inactive | inhibition of growth at 3.4 µg/mL (Cryptococcus neoformans [5]): 0%; growth inhibition (GI) (MCF7): inactive; growth inhibition (GI) (NCI-H460): inactive; inhibition of growth at 3.4 µg/mL (Candida albicans [6]): 0%; growth inhibition (GI) (NCI/ADR-RES): inactive; growth inhibition (GI) (RPMI-8226): inactive; growth inhibition (GI) (SK-MEL-2): inactive; growth inhibition (GI) (IGROV-1): inactive; growth inhibition (GI) (T47D): inactive; growth inhibition (GI) (NCI-H23): inactive
4 | Clc1ccc(C2=NN(c3cc(Cl)cc(Cl)c3)C(c3cccc(Nc4ccnc5cc(Cl)ccc45)c3)C2)cc1 (stereo not given) | inactive | inactive | inactive | inactive | inactive | inactive | inactive | > 1000 µg/mL | inactive | inactive | inactive | 10.8% | 6.01% | ≥ 250 µg/mL | ≥ 250 µg/mL | > 1000 µg/mL | 1.2% | inactive | inactive | inactive | inhibition of growth at 3.4 µg/mL (Cryptococcus neoformans [5]): 0%; growth inhibition (GI) (MCF7): inactive; growth inhibition (GI) (NCI-H460): inactive; inhibition of growth at 3.4 µg/mL (Candida albicans [6]): 1.64%; growth inhibition (GI) (NCI/ADR-RES): inactive; growth inhibition (GI) (RPMI-8226): inactive; growth inhibition (GI) (SK-MEL-2): inactive; growth inhibition (GI) (IGROV-1): inactive; growth inhibition (GI) (T47D): inactive; growth inhibition (GI) (NCI-H23): inactive
5 | COc1ccc(C2=NN(c3ccccc3)C(c3cccc(Nc4ccnc5cc(Cl)ccc45)c3)C2)cc1 (stereo not given) | inactive | inactive | inactive | inactive | inactive | inactive | inactive | > 1000 µg/mL | inactive | inactive | inactive | 8.21% | 7.57% | ≥ 250 µg/mL | ≥ 250 µg/mL | > 1000 µg/mL | 10.6% | inactive | inactive | inactive | inhibition of growth at 3.4 µg/mL (Cryptococcus neoformans [5]): 2.74%; growth inhibition (GI) (MCF7): inactive; growth inhibition (GI) (NCI-H460): inactive; inhibition of growth at 3.4 µg/mL (Candida albicans [6]): 0.38%; growth inhibition (GI) (NCI/ADR-RES): inactive; growth inhibition (GI) (RPMI-8226): inactive; growth inhibition (GI) (SK-MEL-2): inactive; growth inhibition (GI) (IGROV-1): inactive; growth inhibition (GI) (T47D): inactive; growth inhibition (GI) (NCI-H23): inactive
